In paper PMC5774851 (Journal of medicinal chemistry, 2016):

Experiments:
[1] = test system: Slc3a1 knockout male mice; conditions: knockout mouse model of cystinuria, previous study; cited from earlier work
[2] = Chemical stability in pH 7.4 phosphate buffered saline at 37 °C by LC-MS; assay type: physicochemical
Procedure, shortened: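 Test compound incubated in pH 7.4 phosphate-buffered saline at 37 °C. Loss of parent compound followed over time by LC-MS, and half-life taken from its disappearance.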

[3] = In situ AFM measurement of L-cystine crystal step velocities; conditions: aqueous 2 mM L-cystine; for V/V0 normalized step velocity @ 15 μM: 15 μM inhibitor; for V/V0 normalized step velocity @ 30 μM: 30 μM inhibitor; for V/V0 normalized step velocity @ 45 μM: 45 μM inhibitor
[4] = L-cystine diamides in mouse urine after oral dosing; assay type: in vivo; conditions: mice, daily gavage 29.3 μmol/kg, micromolar concentrations in urine
[5] = test system: Slc3a1 knockout male mice; assay: In vivo activity in genetic mouse model of cystinuria; conditions: 29.3 μmol/kg daily gavage for 4 weeks
Procedure, shortened: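 Male Slc3a1 knockout mice in groups of six or seven received test compound at 29.3 μmol/kg by daily oral gavage for 4 weeks. Seven controls got water only. Read-out was the fraction of mice in each group that formed stones.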

[6] = cited from earlier work

half-life [2] | Oral bioavailability (found in urine after oral dosing) [4] | Concentration of L-cystine in the supernatant in the absence of inhibitor (Fluorescence assay; water, 25 °C, 72 h) | SMILES | Effect on stone size and stone burden [1] | Effect on the number of mice that formed stones [1] | Ratio (improvement in potency over the control CDME) (Fluorescence assay; EC2x ratio vs CDME) | V/V0 normalized step velocity @ 15 μM [3] | V/V0 normalized step velocity @ 30 μM [3] | V/V0 normalized step velocity @ 45 μM [3] | Effectiveness in preventing stone formation [5] | Reported equilibrium concentration of L-cystine [6]
~0.113 days | – | – | COC(=O)[C@@H](N)CSSC[C@H](N)C(=O)OC [CDME, L-cystine dimethyl ester, reference compound] | effective in reducing stone size and stone burden | no effect | 1.0 | 0.4–0.65 | 0.27–0.54 | 0.21–0.48 | – | –
19.8 days | orally bioavailable | – | Cl.Cl.N[C@@H](CSSC[C@H](N)C(=O)N1CCOCC1)C(=O)N1CCOCC1 [Compound 1a, L-Cystine bismorpholide] | – | – | – | 0.44–0.65 | 0.34–0.58 | 0.29–0.53 | ineffective | –
46.2 days | orally bioavailable | – | CN1CCN(C(=O)[C@@H](N)CSSC[C@H](N)C(=O)N2CCN(C)CC2)CC1.Cl.Cl.Cl.Cl [Compound 1b, L-cystine bis(N′-methylpiperazide)] | – | – | – | 0.52–0.66 | 0.32–0.50 | 0.30–0.40 | effective | –
– | – | approximately 1 mM | N[C@@H](CSSC[C@H](N)C(=O)O)C(=O)O [L-cystine] | – | – | – | – | – | – | – | 0.7 mM
